Experimental data gathered from unrelated publications.
Each line is one published result; the experiments were not run side by side.
Target: Mitogen-activated protein kinase kinase kinase 3 (MAP3K3, Homo sapiens, UniProt Q99759)
Sequence (Q99759 1-626, as in one of the studies): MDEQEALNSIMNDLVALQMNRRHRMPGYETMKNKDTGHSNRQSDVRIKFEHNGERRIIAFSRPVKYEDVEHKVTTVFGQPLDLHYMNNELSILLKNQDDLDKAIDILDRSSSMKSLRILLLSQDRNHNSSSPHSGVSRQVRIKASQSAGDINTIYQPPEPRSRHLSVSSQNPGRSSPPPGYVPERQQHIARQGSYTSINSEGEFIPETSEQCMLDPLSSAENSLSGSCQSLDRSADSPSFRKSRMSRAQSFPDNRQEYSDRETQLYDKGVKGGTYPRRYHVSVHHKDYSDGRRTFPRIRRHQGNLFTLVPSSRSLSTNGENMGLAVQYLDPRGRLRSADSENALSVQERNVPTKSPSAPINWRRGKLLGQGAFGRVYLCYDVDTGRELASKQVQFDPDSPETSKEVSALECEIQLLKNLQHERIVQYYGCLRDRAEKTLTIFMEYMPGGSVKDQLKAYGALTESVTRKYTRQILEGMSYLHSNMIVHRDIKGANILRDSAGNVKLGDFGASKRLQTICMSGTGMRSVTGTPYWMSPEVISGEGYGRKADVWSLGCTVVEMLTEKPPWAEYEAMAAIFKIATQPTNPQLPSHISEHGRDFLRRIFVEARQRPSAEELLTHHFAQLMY

COc1cc(Nc2c(C#N)cnc3cc(OCCCN4CCN(C)CC4)c(OC)cc23)c(Cl)cc1Cl — remaining signal (cell-free assay; 0.5 µM): 11.8%
O=C(Nc1cnn(-c2csc(C(=O)NC3COC3)c2)c1)Nc1ccccc1Cl — remaining activity (enzyme activity, inhibitor; 5 µM): 113%
CCS(=O)(=O)c1cc2cc(C[C@@](O)(CC(C)(C)c3ccc(F)cc3C(N)=O)C(F)(F)F)[nH]c2cn1 — remaining binding (cell-free assay, competition with immobilised ligand; 1 µM): 90%
CC(C)(O)[C@H]1CC[C@H](Nc2ccc3ncc(-c4cccc(C(F)(F)F)c4)n3n2)CC1 — remaining activity (enzyme activity, inhibitor; 1 µM): 92.2%
CCOc1cc(-c2nncn2C)ccc1Nc1ncc2cc(C)nc(NCC(C)(C)C)c2n1 — inhibition (cell-free assay, TR-FRET; 1 µM): ≤ 15%
O=C1Nc2ccc(Cl)cc2C1=Cc1cc(Cl)c(O)c(Cl)c1 — remaining signal (cell-free assay; 0.5 µM): 101%
Cc1ccc(C(=O)NCc2ccsc2)cc1C#Cc1cn(C(C)C)c2ncnc(N)c12 — activity vs control (enzyme activity, inhibitor; 1 µM): 70%
Cc1ccc(C(=O)Nc2ccc(CN3CCN(C)CC3)c(C(F)(F)F)c2)cc1C#Cc1cnc2cccnn12 — remaining activity (enzyme activity, inhibitor; 23.5 nM): 34%
CN(c1ccnc(CNc2nc(Nc3ccc4c(c3)CC(=O)N4)ncc2C(F)(F)F)n1)S(C)(=O)=O — remaining binding (cell-free assay, competition with immobilised ligand; 1 µM): 44%
CS(=O)(=O)CCNCc1ccc(-c2ccc3ncnc(Nc4ccc(OCc5cccc(F)c5)c(Cl)c4)c3c2)o1 — remaining signal (cell-free assay; 0.5 µM): 110%
CS(=O)(=O)c1cc(C2(NC(=O)c3cncc4c3cnn4-c3ccc(F)cc3)CC2)ccn1 — remaining binding (cell-free assay, competition with immobilised ligand; 1 µM): 92%
CC(C)(C)c1nc2c(s1)c1nc(N)ncc1c1ccc(NS(=O)(=O)c3c(F)cccc3F)c(F)c12 — remaining activity (enzyme activity, inhibitor, radiometric; 1 µM): 117%
Cc1nc(C2CCN(C(=O)c3ccc(OC(F)(F)F)cc3N)CC2)c2ncc(N3CCN(C)CC3)cc2n1 — remaining binding (cell-free assay, competition with immobilised ligand; 1 µM): 92%
COc1ccc(F)cc1C(=O)NCc1ccc(-c2nn([C@@H](C)C(F)(F)F)c(N)c2C(N)=O)cc1 — inhibition (target engagement in cells, inhibitor, chemoproteomics; 10 µM): -38.5%
CN([C@@H]1CCc2c(CC(=O)O)c3cc(S(C)(=O)=O)ccc3n2C1)S(=O)(=O)c1ccc(F)cc1 — remaining binding (cell-free assay, competition with immobilised ligand; 1 µM): 85%
Cc1ccc(NC(=O)c2ccc(CN3CCN(C)CC3)cc2)cc1Nc1nc(-c2cccnc2)cs1 — remaining signal (cell-free assay; 0.5 µM): 108%
